Results on 28 compounds are retold here after ChEMBL document CHEMBL4334465, “SAR Studies on Aromatic Acylhydrazone-Based Inhibitors of Fungal Sphingolipid Synthesis as Next-Generation Antifungal Agents” (J Med Chem, 2019).

Structures are written as SMILES. In brackets after ≈: the same amount, converted by molar mass.

Data set [1] relates to Cryptococcus neoformans. Put plainly: Antifungal activity against Cryptococcus neoformans H99 measured after 24 to 72 hrs. The following applies: var grubii H99. In kind it is functional. An outline of the steps: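 Modified CLSI broth microdilution with inoculum per M27A3. Compounds were serially diluted 32 to 0.03 μg/mL. Media: C. neoformans in HEPES-buffered YNB without amino acids (pH 7.0, 2% glucose); Candida strains in YNB without ammonium sulfate or amino acids plus 1% asparagine (pH 7.0, 2% glucose); A. fumigatus in RPMI (pH 7.0, 2% glucose).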

Data set [2] is described as follows: Selectivity index, ratio of LD50 for human A549 cells to MIC80 for Cryptococcus neoformans H99. In kind it is toxicity. The following applies: read-out: Selectivity Index. The gist of the method:
(§1)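 SI = LD₅₀/MIC₈₀. Cytotoxicity: A549 or HepG2 cells (DMEM, 10% FBS, passage 7, 10⁵ cells/well) adhered 14 h, then exposed to 0.03–128 μg/mL for 24 or 48 h at 37°C, 5% CO₂; MTT 4 h, formazan dissolved in DMSO, read at 570 nm. MIC₈₀ against C. neoformans from broth microdilution in HEPES-buffered YNB, pH 7.0.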

Data set [3] has as its system Cryptococcus neoformans. Put plainly: Fungicidal activity against Cryptococcus neoformans H99 measured after 24 hrs by time-kill assay. Format: functional, var grubii H99. The gist of the method: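 Overnight C. neoformans washed in PBS and resuspended in HEPES-buffered YNB, pH 7.4. 2 × 10⁴ cells exposed to a range of drug concentrations in 10 mL with 0.5% DMSO final, at 37°C, 5% CO₂, shaking at 200 rpm. Aliquots sampled over 96 h, diluted and plated on YPD; CFU counted after 48 h at 30°C.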

The test system of data set [4] is HepG2. Put plainly: Cytotoxicity against human HepG2 cells after 24 to 48 hrs by MTT assay. In kind it is functional. The following applies: read-out: LD50 (the source's name). An outline of the steps: (§2)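 A549 and HepG2 kept in DMEM with 10% FBS and 1% pen-strep. At passage 7, seeded at 10⁵ cells/well and allowed to adhere 14 h. Compound added at 0.03–128 μg/mL, untreated wells as controls. Incubation 37°C, 5% CO₂ for 24 or 48 h. MTT (5 mg/mL in PBS) added for 4 h, formazan dissolved in DMSO, OD570.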
On the technique in general: Tetrazolium dyes change colour on reduction, which living cells bring about.

Data set [5] can be described thus: Selectivity index, ratio of LD50 for human HepG2 cells to MIC80 for Cryptococcus neoformans H99. In kind it is toxicity. The following applies: read-out: Selectivity Index. The gist of the method:
as §1

The test system of data set [6] is A549. In words: Cytotoxicity against human A549 cells after 24 to 48 hrs by MTT assay. In kind it is functional. The following applies: read-out: LD50 (the source's name). The gist of the method: as §2

As for `O=C(N/N=C/c1cc(Br)cc(Br)c1O)c1cccc(C(F)(F)F)c1`, in data set [1], the MIC80 (usually an inhibitory concentration at the 80% level, which refers to growth in some studies and to a panel of isolates in others) is 2 µg/mL (≈ 4.29 µM).

As for `C/C(=N\NC(=O)c1cc(Br)ccc1Br)c1cc(Br)cc(Br)c1O`, the MIC80 in data set [1] is > 16 µg/mL.

`O=C(N/N=C/c1cc(Br)cc(Br)c1O)c1cccc(C(=O)N/N=C/c2cc(Br)cc(Br)c2O)c1`: the MIC80 in data set [1] is > 16 µg/mL.

For `CC(=O)Nc1ccc(C(=O)N/N=C/c2ccc(Br)cc2O)cc1`, the MIC80 in data set [1] is > 16 µg/mL.

For the compound `Cc1ccc(O)c(/C=N/NC(=O)c2cc(Br)cc(Br)c2O)c1`, the selectivity ratio in data set [2] came out at 16; in data set [5], 32. In addition, the MFC100 in data set [3] came out at 0.25 µg/mL (≈ 0.584 µM). Besides, the CC50 worked out at 8 µg/mL (≈ 18.7 µM) in data set [4] and 4 µg/mL (≈ 9.34 µM) in data set [6]. The compound also came in with an MIC80 in data set [1] of 0.25 µg/mL (≈ 0.584 µM).

As for `O=C(N/N=C/c1cc(OC(F)(F)F)ccc1O)c1ccc(Br)cc1Br`, the selectivity ratio in data set [2] was found to be 128; in data set [5] it was 256. This compound also registered an MFC100 in data set [3] of 2 µg/mL (≈ 4.15 µM). Moreover, the CC50 was 64 µg/mL (≈ 133 µM) in data set [4] and 32 µg/mL (≈ 66.4 µM) in data set [6]. The same compound had an MIC80 in data set [1] of 0.25 µg/mL (≈ 0.519 µM).

Turning to `O=C(N/N=C/c1c(O)ccc2ccccc12)c1cccc(Br)c1Br`, the MIC80 in data set [1] is > 16 µg/mL.

Regarding `CN(C)c1ccc(C(=O)N/N=C/c2cc(Br)ccc2O)cc1`, in data set [1], the MIC80 was > 16 µg/mL.

Turning to `O=C(N/N=C/c1c(O)ccc2ccccc12)c1cc(Br)cc(Br)c1`, the selectivity ratio in data set [2] turned out to be 8; in data set [5], 16. This compound also had an MFC100 in data set [3] of 0.5 µg/mL (≈ 1.12 µM). Besides, the CC50 in data set [4] was 4 µg/mL (≈ 8.93 µM); in data set [6], 2 µg/mL (≈ 4.46 µM). Further, in data set [1], the MIC80 amounted to 0.25 µg/mL (≈ 0.558 µM).

On to `C/C(=N\NC(=O)c1ccc(Br)cc1Br)c1cc(Br)ccc1O`, for which the MIC80 in data set [1] is > 16 µg/mL.

With `O=C(N/N=C/c1cc(Cl)cc(Cl)c1O)c1cc(Br)ccc1Br`, the selectivity ratio in data set [2] and in data set [5] was 64 throughout. Besides, the MFC100 in data set [3] stood at 0.25 µg/mL (≈ 0.535 µM). Moreover, the CC50 in data set [4] and in data set [6] was 32 µg/mL (≈ 68.5 µM) each time. Moreover, the MIC80 in data set [1] is 0.5 µg/mL (≈ 1.07 µM).

As to `CN(/N=C/c1cc(Br)cc(Br)c1O)C(=O)c1ccc(Br)cc1`, in data set [1], the MIC80 was > 16 µg/mL.

As to `N#Cc1ccc(O)c(/C=N/NC(=O)c2ccc(Br)cc2Br)c1`, the MIC80 in data set [1] came to 8 µg/mL (≈ 18.9 µM).

Turning to `O=C(N/N=C/c1cc(Br)ccc1O)c1cccc(C(=O)N/N=C/c2cc(Br)ccc2O)c1`, in data set [1], the MIC80 was > 16 µg/mL.

For the compound `O=C(N/N=C/c1cc(F)ccc1O)c1cc(Br)ccc1Br`, in data set [1], the MIC80 is > 16 µg/mL.

As for `Cc1ccc(O)c(/C=N/NC(=O)c2cc(Br)cc(Br)c2)c1`, the selectivity ratio was 64 in data set [2] and 32 in data set [5]. Moreover, the MFC100 in data set [3] came out at 1 µg/mL (≈ 2.43 µM). For the same compound, the CC50 was 16 µg/mL (≈ 38.8 µM) in data set [4] and 32 µg/mL (≈ 77.7 µM) in data set [6]. Further, the MIC80 in data set [1] amounted to 0.5 µg/mL (≈ 1.21 µM).

For the compound `O=C(N/N=C/c1ccc(Br)cc1O)c1cccc(Br)c1Br`, the MIC80 in data set [1] was > 16 µg/mL.

In the case of `O=C(c1ccc(Br)cc1)n1ccc(-c2cc(Br)cc(Br)c2O)n1`, in data set [1], the MIC80 was > 16 µg/mL.

`Cc1ccc(O)c(/C=N/NC(=O)c2cccc(Br)c2Br)c1`: the MIC80 in data set [1] was > 16 µg/mL.

In the case of `Cc1ccccc1C(=O)N/N=C/c1cc(C#N)ccc1O`, the MIC80 in data set [1] stood at 4 µg/mL (≈ 14.3 µM).

Take `C/C(=N\NC(=O)c1cc(Br)ccc1Br)c1cc(Br)ccc1O`: the MIC80 in data set [1] was > 16 µg/mL.

`Cc1ccccc1C(=O)N/N=C/c1cc(C(F)(F)F)ccc1O` showed an MIC80 in data set [1] of 8 µg/mL (≈ 24.8 µM).

In data set [1], `O=C(N/N=C/c1cc(Br)cc(Br)c1O)c1cccc(OC(F)(F)F)c1` showed an MIC80 of 4 µg/mL (≈ 8.3 µM).

Take `O=C(N/N=C/c1cc(Br)cc(Br)c1O)c1cc(Br)cc(Br)c1`: the MIC80 in data set [1] is > 16 µg/mL.

Regarding `C/C(=N\NC(=O)c1ccc(Br)cc1Br)c1cc(Br)cc(Br)c1O`, the MIC80 in data set [1] is > 16 µg/mL.

`CN(C)c1ccc(C(=O)N/N=C/c2c(O)ccc3ccccc23)cc1`: the selectivity ratio in data set [2] stood at 64. For the same compound, the MFC100 in data set [3] was determined as 2 µg/mL (≈ 6 µM). Besides, the CC50 in data set [4] was 16 µg/mL (≈ 48 µM); in data set [6], 32 µg/mL (≈ 96 µM). The same compound came in with an MIC80 in data set [1] of 0.5 µg/mL (≈ 1.5 µM).

Turning to `Cc1ccccc1-c1nnc(-c2cc(Br)ccc2O)o1`, the MIC80 in data set [1] is > 16 µg/mL.

In data set [1], `Nc1ccc(C(=O)N/N=C/c2ccc(Br)cc2O)cc1` gave an MIC80 of 4 µg/mL (≈ 12 µM).
